The source of these data is ChEMBL document CHEMBL1255220, “Synthesis and antitumor effect in vitro and in vivo of substituted 1,3-dihydroindole-2-ones” (J Med Chem, 2010).

Active and inactive are the calls of the source. The calls are words filed in the database; no cut-off is given here. A value given as a limit tells only on which side of the number the result lay.

Data set [1] has as its system MCF7. Briefly: Cytotoxicity against human MCF7 cells after 72 hrs by WST-1 assay. In kind it is functional, cell-based. The settings on record: Homo sapiens, MCF7, 72 h. An outline of the steps:
(§1)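 Cells seeded at 3×10³/well; next day serially diluted compound added in triplicate; 72 h at 37 °C, 5% CO₂. Viable cells measured with WST-1 reagent (1 h), absorbance 450 nm minus 690 nm reference. IC50 is mean ± SD of at least two experiments run in triplicate. MCF-7 grown in DMEM, PC3 in RPMI, each with 10% serum.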
(Formazan colour is commonly taken as a measure of viable cells.)

Data set [2] has as its system PC-3. Briefly: Cytotoxicity against human PC3 cells after 72 hrs by WST-1 assay. The settings on record: Homo sapiens, PC-3, 72 h. Type of data set: functional, cell-based. The method, boiled down:
as §1

The subject of the next data set is MDA-MB-468. The data set can be described thus: Cytotoxicity against human MDA-MB-468 cells. Type of data set: functional, cell-based.
A further data set concerns MDA-MB-231. Briefly: Cytotoxicity against human MDA-MB-231 cells. Type of data set: functional, cell-based.
Data set [3] relates to PC-3. The data set can be described thus: Antitumor activity against human PC3 cells xenografted in sc dosed NMRI mouse assessed as tumor regression dose. In kind it is functional. The method, boiled down: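 1e7 PC3 cells (grown in RPMI + 10% FBS) in PBS/Matrigel 1:1 injected sc into female NMRI nude mice or female NIH-RNU nude rats. Compound dosed iv three times per week. Tumour regression dose recorded. Rat effective doses were estimated from mouse xenografts using a 0.5 mouse-to-rat conversion factor.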
On the technique in general: In xenograft studies the graft and the host belong to different species.

Data set [4] can be described thus: Therapeutic index, ratio of MTD in rat to ED50 for antitumor activity against human PC3 cells xenografted in rat. Type of data set: cell-based, PC-3. The settings on record: in vivo, read-out: TI. The method, boiled down: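 PC3 human prostate cancer cells (1e7, grown in RPMI + 10% FBS, suspended in PBS + Matrigel) were implanted sc in female nude rats (NIHRNU-M) or nude mice (NMRI/nude), with iv dosing 3×/week. Rat MTD came from a single iv dose. Effective rat doses were estimated from mouse xenografts using a mouse-to-rat conversion factor of 0.5. Index = rat toxic dose / rat effective dose.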

A short description of data set [5]: AUC in mouse at 5 mg/kg, iv. The settings on record: plasma. Also noted: dose 5 mg/kg, route intravenous. In kind it is ADME, organism-based. An outline of the steps:
(§2)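 Compound given as single iv dose to mice or rats. Plasma samples prepared by protein precipitation with acetonitrile containing 1 μg/mL internal standard (3:1 v/v). Analysed by UPLC-MS/MS on a C18 reversed-phase column at 40 °C with an acetonitrile–0.05% formic acid gradient. Half-life and AUC (h ng/mL) derived from the plasma levels.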

Data set [6] can be described thus: Half life in mouse at 5 mg/kg, iv. Type of data set: ADME, organism-based. The settings on record: in vivo. Also noted: dose 5 mg/kg, route intravenous. An outline of the steps:
as §2

Data set [7] can be described thus: Toxicity in iv dosed rat assessed as maximum tolerated dose. The settings on record: in vivo.
For data set [8], the system named is PC-3. Briefly: Antitumor activity against human PC3 cells xenografted in sc dosed rat assessed as tumor regression dose. Type of data set: functional.
Data set [9] can be described thus: Half life in rat at 10 mg/kg, iv. In kind it is ADME, organism-based. Also noted: dose 10 mg/kg, route intravenous. The settings on record: in vivo. An outline of the steps:
as §2

A short description of data set [10]: AUC in rat at 10 mg/kg, iv. The note with it: plasma. In kind it is ADME, organism-based. The arrangement: dose 10 mg/kg, route intravenous. An outline of the steps:
as §2

Data set [11] deals with Eukaryotic translation initiation factor 2 subunit 1 (Homo sapiens) (UniProt P05198). Briefly: Inhibition of eIF2alpha autophosphorylation in human A2780 cells. In kind it is cell-based. The method, boiled down: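 MCF-7 (DMEM) and A2780 (RPMI 1640) cells, together with sublines made resistant by culture in rising concentrations of the parent oxindole, were treated with compound for 4 and 24 h respectively. Lysates (20 μg protein) separated by SDS-PAGE and blotted onto nitrocellulose. Phospho-eIF2α read by western blot: milk block, primary antibody overnight at 4 °C, HRP secondary antibody.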

The target is the same in data set [12]. Briefly: Induction of eIF2alpha phosphorylation in human MCF7 cells.
In data set [13] the test system is MCF7. The data set can be described thus: Cytotoxicity against human MCF7 cells after 72 hrs at 0.5 uM by WST-1 assay. Type of data set: functional. The note with it: MCF7, 72 h.

Sequence of Eukaryotic translation initiation factor 2 subunit 1 (Homo sapiens) (P05198 whole entry): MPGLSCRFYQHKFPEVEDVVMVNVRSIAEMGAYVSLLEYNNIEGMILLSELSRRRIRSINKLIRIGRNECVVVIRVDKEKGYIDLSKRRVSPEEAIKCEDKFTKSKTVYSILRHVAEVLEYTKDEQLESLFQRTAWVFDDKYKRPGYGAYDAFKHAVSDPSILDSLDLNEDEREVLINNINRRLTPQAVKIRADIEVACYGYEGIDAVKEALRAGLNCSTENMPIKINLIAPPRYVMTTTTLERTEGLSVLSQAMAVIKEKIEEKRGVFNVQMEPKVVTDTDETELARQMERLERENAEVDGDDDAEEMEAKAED

Turning to `O=C1Nc2c(ccc(F)c2F)C1(c1ccc(O)cc1)c1ccc(O)cc1`, the IC50 with MCF7 [1] is 20 nM; in the data set with PC-3 [2], 699 nM; in the data set on MDA-MB-468 it was 20 nM; in the data set on MDA-MB-231, greater than 3000 nM. In addition, in the data set with PC-3 [3], the Activity is 5 mg/kg. In data set [4], the selectivity ratio turned out to be 0.4. The compound also displayed an AUC in [5] of 6770 ng·h/mL. Besides, in [6], the half-life is 1.7 h. In data set [7], the MTD worked out at 1 mg/kg.

With `COc1ccc2c(c1C)NC(=O)C2(c1ccc(O)cc1)c1ccc(F)cc1` (racemic), the IC50 in the data set on MCF7 [1] is 6.3 nM; with PC-3 [2], 9 nM. Moreover, the Activity is 10 mg/kg with PC-3 [3] and less than 10 mg/kg in the data set with PC-3 [8]. In addition, the selectivity ratio in [4] was determined as 3. The same compound had a half-life in [9] of 1.5 h. For the same compound, the AUC in data set [10] stood at 3950 ng·h/mL. In addition, in data set [7], the MTD was 15 mg/kg.

Regarding `COc1ccc2c(c1C)NC(=O)C2(c1ccc(O)cc1)C1CCCCCC1` (racemic), the IC50 turned out to be 4.7 nM in the data set with MCF7 [1] and 12 nM with PC-3 [2]. Further, in data set [11], the inhibition result was “inactive”. The Activity with PC-3 [3] was found to be 20 mg/kg; with PC-3 [8] it was 10 mg/kg. Also, in [4], the selectivity ratio came to 7. For the same compound, in data set [9], the half-life was 1.5 h. Also, the AUC in [10] was found to be 5760 ng·h/mL. In data set [12], the induction result is “inactive”. In addition, the MTD in data set [7] worked out at 70 mg/kg.

Regarding `O=C1Nc2ccccc2C1(c1ccc(O)cc1)c1ccc(O)cc1` [OXYPHENISATINE], in the data set with PC-3 [2], the IC50 is greater than 1000 nM. The same compound registered an inhibition at 0.5 µM in the data set with MCF7 [13] of 73%.

The term IC50 denotes the concentration at which inhibition is half-maximal. A lower IC50 goes with greater potency in that assay. As usually defined, the AUC is the area under the concentration-time curve, a measure of exposure. Low readings indicate low exposure, high ones high exposure. In general, half-life refers to the time in which the quantity being followed falls by half. A word on the MTD: it is the highest dose tested that stayed within the study's limit of toxicity. As a reminder, the inhibition is the relative decrease from the control value, in per cent.
